Compound activity (PubChem BioAssay)
This excerpt belongs to a sample that is enriched for hits.
hDAT+cocaine: changed human dopamine transporter uptake under cocaine IC80 | Q01959 | B-score at 10 µM | 1.3% of 110,000 active | LLC-PK1 hDAT cells, [14C]-dopamine uptake with cocaine IC80; actives deviate in either direction;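 active = Z score or B-score, a plate-position-corrected score, falls beyond the plate's 99.7% confidence bounds, in either direction; inactive = both scores lie inside the 99.7% bounds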;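 note: scored against the spread of the other compound wells on the same plate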
D1 mod: allosteric modulators of human D1 dopamine receptor | HEK293 D1, CRE-luciferase, dopamine EC30 potentiation; actives deviate in either direction | B-score at 10 µM | 5.9% of 58,000 active | AID 641;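 active = luminescence count or its row- and column-corrected plate score outside the 99.7% band of the plate's sample wells, on either side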
AP complement: alternative pathway complement inhibition, orthogonal assay; Human serum alternative complement pathway, LPS-coated ELISA, C3 deposition; tested in compound mixtures; inhibition, % at 5 µM; 0.08% of 62,000 active; AID 1235;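 active = inhibition above 30% in each of the two pooled mixtures holding the compound, so the lower value exceeds 30%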;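 note: 0% = serum in Mg-EGTA without compound and 100% = EDTA serum blank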
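Medium: diluted human serum in Mg2+-EGTA GVB++. Assay system: human serum complement alternative pathway, C3 deposition onto LPS. Also added: Plate-bound LPS. Technique: Anti-C3 ELISA, OD 450 nm. Measure: percent inhibition. Incubation: 1 h at 37 °C. Dosing: 5 µM each compound, pools of ten, 50 µM per pool.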
Ec RNAP inh: inhibitors of Escherichia coli RNA polymerase; P0A8V2; E. coli RNA polymerase, fluorescence transcription assay; inhibition, %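 (tested at 10 µM)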; 0.2% of 62,000 active; AID 559; in the data active = inhibition above about 20%;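 note: 0% = enzyme without compound and 100% = no enzyme blank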
HEK293 NFkB inh: lowers PMA/ionomycin-induced NF-kB signal in HEK293 cells. HEK-293 NF-kB luciferase reporter, luminescence. inhibition, % at 3 µM. 0.21% of 62,000 active. AID 465;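 active = inhibition above the mean of all tested compounds plus 3 SD, cut at about 40% in these data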;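 note: 0% = stimulated DMSO wells and 100% = 10 µM reference inhibitor 5653914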
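System – HEK-293 cells with stable firefly luciferase reporter driven by four HIV NF-kB elements · Doses – one dose, 3 µM · Schedule – 1 h compound pre-incubation, 16 h PMA/ionomycin at 37 °C · Technique – luminescence from luciferase substrate reagent · Measure – percent inhibition normalized per plate to DMSO and reference-inhibitor controls · Replicates – tested once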
Active calls of the source: *; / = no result shown.

SMILES | hDAT+cocaine | D1 mod | AP complement | Ec RNAP inh | HEK293 NFkB inh
Cn1c(SCCOc2ccccc2Cl)nnc1-c1cccs1 | 0.78 | / | / | / | /
COc1ccc(C(=O)OCCN2C(=O)c3ccccc3C2=O)cc1OC | / | 5.7* | 15 | 2 | /
O=C(CSc1nnc2scc(-c3ccccc3)n12)N1CCN(Cc2ccccc2)CC1 | 2.1* | 1.4 | 9 | 5 | 12
CCOC(=O)Cc1csc(NS(=O)(=O)c2ccccc2)n1 | -0.12 | / | / | / | /
Cc1cc(C)cc(OCC(O)CN2C(=O)NC(C)(C)C2=O)c1 (stereo unspecified) | 0.46 | 0.031 | 16 | 0 | 3
O=C(Nc1ccc(S(=O)(=O)N2CCc3ccccc32)cc1)c1ccco1 | -0.69 | -4.9* | 11 | 5 | 13
O=C(O)CSc1nnc(-c2ccncc2)n1C1CCCCC1 | 0.27 | -0.7 | 5 | 7 | 16
Nc1nc2ccc(Oc3ccccc3)cc2s1 | -0.84 | -4.5* | 16 | / | -10
Cn1nc(-c2ccc(Cl)cc2)c2cc(C(=O)NCCCN3CCOCC3)sc21 | -0.46 | -0.44 | 13 | -2 | 11
O=C1N(O)C2(C=CCCC2)/C(=N\O)C12CCCCC2 (stereo unspecified) | -0.21 | 0.42 | -4 | 34* | 2
CC1CCCCN1S(=O)(=O)c1ccc2c(c1)oc(=O)n2CC(=O)O (stereo unspecified) | -2.3* | -0.45 | 2 | 6 | 2
O=C(COC(=O)c1ccc(S(=O)(=O)Nc2ccccc2)cc1)NCc1ccco1 | -0.63 | / | / | / | /
Cc1c(N2C(=O)/C(=C/c3ccccc3)SC2=S)c(=O)n(-c2ccccc2)n1C | 2.6* | / | / | / | /
CC1=C(C(=O)Nc2ccc(C)cc2C)C(c2ccc(C)o2)NC(=O)N1 (stereo unspecified) | -0.61 | / | / | / | /
O=C(Nc1ccccc1Cl)N1CCN(c2ccc3nnc(-c4ccc(F)cc4)n3n2)CC1 | / | 1.1 | 8 | 6 | 23
COc1ccc(C(=O)OCC(=O)NCc2ccco2)cc1OC | 0.43 | 1.1 | 2 | 12 | 9
CC1(C)S[C@@H]2C(C(=O)OCc3ccccc3)NC(=O)N2C1C(=O)OCc1ccccc1 (stereo partly specified) | -0.28 | / | / | / | /
O=C1C=C(c2cc3ccccc3s2)CCC1 | -0.02 | / | / | / | /
O=C(COc1ncnc2ccc(Br)cc12)NCc1ccc2c(c1)OCO2 | -8.9* | / | / | / | /
Oc1c(Cl)cc(Cl)cc1/C=N/c1nccs1 | 4.4* | / | / | / | /
COc1ccc(CCNc2oc(-c3ccccc3OC)nc2C#N)cc1 | 1.4 | 0.61 | 1 | 2 | 25
Cc1nnc2sc(-c3ccncc3)nn12 | -0.35 | -0.58 | 0 | 10 | 2
COCCn1c(C)cc(C(=O)CSc2nnc(C)s2)c1C | -0.74 | -7.8* | 12 | 11 | 46*
CCCCC(=O)NC1=NC(=O)C(C)(C)S1 | 0.18 | 0.46 | 12 | 5 | 5
Oc1[nH]c2ccccc2c1C=Nc1ccc2c(c1)OCO2 | -0.42 | -4.4* | 10 | 9 | -52
SMILES | hDAT+cocaine | D1 mod | AP complement | Ec RNAP inh | HEK293 NFkB inh
COc1ccc(N2CCN(C(=O)COc3ccccc3)CC2)cc1 | 1.9* | 0.43 | -6 | 1 | 4
CC(c1ccccc1)N1C(=O)CC(Sc2ncccc2C(=O)O)C1=O (stereo unspecified) | -0.43 | -0.36 | 12 | 1 | 7
O=S(=O)(NC1CCCCC1NCc1ccco1)c1ccc(Cl)cc1 (stereo unspecified) | -1.4 | -2.3* | -10 | 7 | 2
CCCCn1c(CCC(=O)O)nc2c1c(=O)[nH]c(=O)n2CCC | 0.71 | / | / | / | /
O=C(NCc1ccccc1)c1cnc2n(c1=O)CCS2 | -0.43 | -3.5* | 8 | 7 | 11
CC(=O)/C(C#N)=C1\NC(=O)C(Cc2ccccc2Cl)S1 (stereo unspecified) | -0.017 | / | / | 32* | /
COC(=O)CCCCCNc1ccc(C(=O)OC)cc1N | -0.3 | 0.79 | 9 | 11 | 7
O=C(/C=C1\NCC2c3ccccc3CCN2C1=O)c1ccccc1 (stereo unspecified) | -0.15 | / | / | / | /
C/C(NC(=O)c1cccs1)=C1\C(=O)C[C@@H]2[C@H]1C2(C)C | 0.79 | / | / | 9 | /
CN(C)S(=O)(=O)c1ccc(S(=O)(=O)NC2CCOC(C)(C)C2)cc1 (stereo unspecified) | 0.014 | / | / | / | /
CN(CCNC(=O)c1ccc(N2CCCC2=O)cc1)CCc1ccccc1 | 1 | / | 1 | 9 | 10
CCC(c1ccccc1)c1nc(-c2ccccn2)no1 (stereo unspecified) | 0.78 | -7.1* | 7 | 1 | 6
